Measured values: ChEMBL document CHEMBL4610117 (J Med Chem, 2020)

Key:
[1] = Clearance in human hepatocytes at 1 uM measured after 2 to 90 mins by LC-MS/MS analysis; format: ADME, cell-based, Hepatocyte
[2] = Clearance in Han-Wistar rat hepatocytes at 1 uM measured after 2 to 90 mins by LC-MS/MS analysis; format: ADME, cell-based, Hepatocyte
[3] = Oral bioavailability in Wistar rat at 0.6 to 1 mg/kg by LC-MS/MS analysis; format: ADME, organism-based; conditions: in vivo
[4] = molecular target: Phosphatidylinositol 4,5-bisphosphate 3-kinase catalytic subunit beta isoform (Homo sapiens, UniProt P42338); experiment: Inhibition of PI3Kbeta (unknown origin)
[5] = molecular target: Serine/threonine-protein kinase mTOR (Homo sapiens, UniProt P42345); experiment: Binding affinity to wild-type human partial length mTOR (L1382 to W2549 residues) expressed in mammalian expression system by Kinomescan method
[6] = Maximum oral bioavailability in mouse liver microsomes based well stirred liver model at 1 uM measured after 2 to 60 mins in presence of NADP by LC-MS/MS analysis; format: ADME, Microsome; conditions: read-out: Fmax
[7] = Protein binding in human plasma assessed as unbound fraction at 3 uM measured after 7 hrs by LC-MS/MS analysis; format: ADME, cell-free
[8] = Clearance in Beagle dog at 0.3 to 0.5 mg/kg, iv administered as bolus dose by LC-MS/MS analysis; format: ADME, organism-based, Canis lupus familiaris; conditions: in vivo
[9] = Clearance in NMRI mouse at 0.3 to 0.5 mg/kg, iv administered as bolus dose by LC-MS/MS analysis; format: ADME, organism-based; conditions: in vivo
[10] = Volume of distribution at steady state in NMRI mouse at 0.3 to 0.5 mg/kg, iv administered as bolus dose by LC-MS/MS analysis; format: ADME, organism-based; conditions: in vivo
[11] = Apparent half life in Beagle dog at 0.3 to 0.5 mg/kg, iv administered as bolus dose by LC-MS/MS analysis; format: ADME, organism-based, Canis lupus familiaris; conditions: in vivo, read-out: t1/2(app) (converted)
SU-DHL-8 = experiment: Antitumor activity against human SUDHL8 cells harboring ATM K1964E mutant xenografted in CB-17 mouse assessed as tumor growth at 50 mg/kg, po bid dosed every 3 days followed by 4 days interval relative to control; format: functional
In short: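 SU-DHL-8 (ATM K1964E) GCB-DLBCL cell line-derived xenograft in female C.B-17 SCID mice, n = 9/group. Oral dosing at 50 mg/kg b.i.d. on an intermittent schedule of 3 days on/4 days off. Treatment-to-control (T/C) ratio versus vehicle.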

[12] = Antitumor activity against human CR5038 cells xenografted in NOD/SCID mouse assessed as tumor growth at 20 mg/kg, po qd dosed every 2 days followed by 5 days interval for 2 weeks and subsequent dosing at 10 mg/kg in presence of carboplatin relative to control; format: functional
In short: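 CR5038 human CRC PDX in NOD/SCID mice, n = 10/group. Oral dosing q.d. at 20 mg/kg, reduced to 10 mg/kg from day 14, 2 days on/5 days off. Combined with carboplatin 40 mg/kg i.p. once weekly (1 day on/6 days off). T/C ratio reported versus vehicle and the monotherapies; body weight was monitored.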

[13] = Toxicity in NOD/SCID mouse xenografted with human CR5038 cells assessed as body weight loss at 20 mg/kg, po qd dosed every 2 days followed by 5 days for 2 weeks and subsequent dosing at 10 mg/kg interval measured on day 11 to 14 and 28 to 31 in presence of carboplatin relative to control; format: organism-based; conditions: in vivo
[14] = Toxicity in nude mouse xenografted with human SUM149 cells assessed as body weight loss at 20 mg/kg, po bid dosed every 3 days followed by 4 days interval in presence of olaparib relative to control; format: organism-based, SUM149PT; conditions: in vivo
SUM149PT = experiment: Antitumor activity against human SUM149 cells xenografted in nude mouse assessed as tumor growth at 20 mg/kg, po bid dosed every 3 days followed by 4 days interval in presence of olaparib relative to control; format: functional
In short: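 SUM149 human TNBC xenograft in nude mice, n = 10/group. Oral 20 mg/kg b.i.d., 3 days on/4 days off, combined with olaparib 50 mg/kg q.d. i.p. T/C ratio versus vehicle and the monotherapies; body weight loss was monitored.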

Phosphatidylinositol 4,5-bisphosphate 3-kinase catalytic subunit beta isoform, sequence (P42338 whole entry, the tested form may be a part, canonical isoform): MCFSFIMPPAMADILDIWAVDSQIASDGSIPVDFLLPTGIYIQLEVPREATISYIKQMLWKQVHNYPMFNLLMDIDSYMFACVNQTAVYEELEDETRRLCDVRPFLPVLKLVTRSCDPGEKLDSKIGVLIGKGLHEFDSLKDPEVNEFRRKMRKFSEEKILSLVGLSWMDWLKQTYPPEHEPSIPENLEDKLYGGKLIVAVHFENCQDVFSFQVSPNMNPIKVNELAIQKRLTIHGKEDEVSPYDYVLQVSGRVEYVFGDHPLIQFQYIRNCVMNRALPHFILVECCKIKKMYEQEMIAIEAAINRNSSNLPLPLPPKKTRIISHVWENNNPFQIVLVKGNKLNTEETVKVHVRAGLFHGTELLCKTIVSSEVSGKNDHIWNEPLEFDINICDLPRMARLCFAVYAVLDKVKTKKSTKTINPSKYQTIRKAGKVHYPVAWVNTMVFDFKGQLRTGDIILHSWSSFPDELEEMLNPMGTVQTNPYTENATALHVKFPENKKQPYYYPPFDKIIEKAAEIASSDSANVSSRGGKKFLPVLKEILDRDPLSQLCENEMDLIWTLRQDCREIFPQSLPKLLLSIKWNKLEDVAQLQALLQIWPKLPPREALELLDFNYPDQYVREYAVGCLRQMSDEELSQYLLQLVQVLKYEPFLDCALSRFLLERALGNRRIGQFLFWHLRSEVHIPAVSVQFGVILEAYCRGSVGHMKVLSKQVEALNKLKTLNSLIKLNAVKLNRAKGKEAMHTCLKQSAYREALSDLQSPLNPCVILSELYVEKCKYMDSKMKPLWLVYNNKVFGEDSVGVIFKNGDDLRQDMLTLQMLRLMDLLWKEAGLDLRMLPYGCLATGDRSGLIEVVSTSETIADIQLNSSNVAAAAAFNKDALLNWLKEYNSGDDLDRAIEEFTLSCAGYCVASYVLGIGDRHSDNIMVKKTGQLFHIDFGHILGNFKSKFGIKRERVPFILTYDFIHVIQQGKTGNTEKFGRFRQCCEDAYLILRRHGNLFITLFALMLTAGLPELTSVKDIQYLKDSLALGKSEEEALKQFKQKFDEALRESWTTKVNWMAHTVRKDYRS

C[C@@H]1COCCN1c1cc(-c2ccnn2C)c2ccnc(-c3ccn[nH]3)c2n1 [ELIMUSERTIB]
CLH [1]: 6.83 mL/min/kg
CLH [2]: 12.3 mL/min/kg
bioavailability [3]: 87%
IC50 [4]: 3270 nM
Kd [5]: 24 nM
Fh at 1 µM [6]: 44%
fraction unbound at 7 h, 3 µM [7]: 0.03
clearance [8]: 13.2 mL/min/kg
CL [9]: 58.3 mL/min/kg
Vdss [10]: 8.8 L/kg
half-life [11]: 1 h
T/C (SU-DHL-8): -0.03
T/C [12]: 0.34
Activity [13]: < 10%
Activity [14]: < 10%
T/C (SUM149PT): -0.06
